Assays:
[1] = molecular target: T1, Cholesteryl ester transfer protein (Homo sapiens, UniProt P11597); test: In vitro concentration required to inhibit 50% of cholesteryl ester transfer protein mediated cholesteryl ester transfer from HDL to VLDL and LDL in human plasma; assay type: cell-free
T1 sequence (P11597 whole entry): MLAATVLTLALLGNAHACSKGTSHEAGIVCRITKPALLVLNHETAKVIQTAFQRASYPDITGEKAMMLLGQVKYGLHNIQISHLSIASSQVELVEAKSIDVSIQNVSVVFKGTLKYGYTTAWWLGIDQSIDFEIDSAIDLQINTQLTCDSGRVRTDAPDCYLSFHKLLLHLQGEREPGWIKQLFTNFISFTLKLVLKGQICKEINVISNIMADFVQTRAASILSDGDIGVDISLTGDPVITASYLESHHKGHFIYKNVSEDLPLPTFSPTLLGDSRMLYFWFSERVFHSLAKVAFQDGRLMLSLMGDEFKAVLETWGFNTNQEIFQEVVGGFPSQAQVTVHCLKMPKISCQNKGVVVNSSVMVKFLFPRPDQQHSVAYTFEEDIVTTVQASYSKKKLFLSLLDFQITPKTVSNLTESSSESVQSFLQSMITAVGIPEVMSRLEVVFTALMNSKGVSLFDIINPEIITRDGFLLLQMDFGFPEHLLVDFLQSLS
Procedure, shortened: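 Compound dissolved in 1:1 N-methyl-2-pyrrolidinone/PEG 400 and added to human plasma, with organic solvent at 2% final. Plasma then incubated with [3H]CE-labelled HDL at 37 °C for 4 h. ApoB lipoproteins precipitated with dextran sulfate (0.075% final) and MgCl2 (37.5 mM final). Transfer taken as the loss of supernatant HDL radioactivity. IC50 estimated from five-dose response curves.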

[2] = molecular target: T2, Cholesteryl ester transfer protein (Homo sapiens) (UniProt P11597); test: Percent inhibition of cholesteryl ester transfer protein in human plasma at 9 uM; assay type: cell-free
T2 sequence (whole entry): T1 sequence (P11597 whole entry)

Oryctolagus cuniculus [3] = test: In vivo percent elevation evaluated from the plasma HDL levels in JW rabbits by oral administration of 30 mg/kg once a day for 3 days; assay type: functional
Procedure, shortened: (§1)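 Male JW rabbits, 11-15 weeks old, N = 5, dosed orally once daily for 3 days. ApoB lipoproteins in plasma precipitated with 13% PEG 6000, and HDL cholesterol measured by enzymatic assay. Elevation expressed relative to vehicle-dosed rabbits.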

Oryctolagus cuniculus [4] = test: In vivo percent inhibition of cholesteryl ester transfer protein was measured 3h after oral administration of 10 mg/kg JW rabbits plasma; assay type: functional
Procedure, shortened: (§2)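 Male JW rabbits, 11-15 weeks old, dosed orally; plasma taken 3 h post-dose and spun at 11000g for 5 min at 4 °C. Plasma (1.8 µL) diluted to 600 µL in Tris-buffered saline pH 7.4 with 0.1 mg/mL BSA. Incubated 15 h at 37 °C with [3H]CE-HDL and VLDL/LDL, then VLDL/LDL precipitated with dextran sulfate/MgCl2 and supernatant counted. Inhibition expressed relative to vehicle-dosed rabbits.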

Oryctolagus cuniculus [5] = test: In vivo percent inhibition of cholesteryl ester transfer protein was measured 3h after oral administration of 30 mg/kg JW rabbits plasma; assay type: functional; procedure, shortened: as §2
Oryctolagus cuniculus [6] = test: In vivo percent elevation evaluated from the plasma HDL levels in JW rabbits by oral administration of 100 mg/kg once a day for 3 days; assay type: functional; procedure, shortened: as §1
[7] = molecular target: T2, Cholesteryl ester transfer protein (Homo sapiens); test: Percent inhibition of cholesteryl ester transfer protein in human plasma at 5 uM; assay type: cell-free

CC(C)(C)C(=O)Nc1ccc(SSc2ccc(NC(=O)C(C)(C)C)cc2)cc1
IC50 [1]: > 500 µM

CCCCC1(C(=O)Nc2ccccc2S)CCCCC1
IC50 [1]: 9 µM

CN(C(=O)C(C)(C)C)c1ccccc1SSc1ccccc1N(C)C(=O)C(C)(C)C
IC50 [1]: > 300 µM

CCC(=O)Nc1ccccc1SSc1ccccc1NC(=O)CC
IC50 [1]: 180 µM

CC(C)CCCC1(C(=O)Nc2ccccc2S)CCCCC1
IC50 [1]: 6 µM

CCC(CC)CC1(C(=O)Nc2ccccc2SC)CCCCC1
IC50 [1]: > 300 µM

CCCCCCC1(C(=O)Nc2ccccc2S)CCCCC1
IC50 [1]: 6 µM

CCC(CC)CC1(C(=O)Nc2ccccc2SC(=O)C(C)C)CCCCC1 [DALCETRAPIB]
IC50 [1]: 6 µM
inhibition [2]: 50%
Elevation (Oryctolagus cuniculus [3]): 27%
inhibition in vivo at 10 mg/kg (Oryctolagus cuniculus [4]): 35%
inhibition in vivo at 30 mg/kg (Oryctolagus cuniculus [5]): 95%
Elevation (Oryctolagus cuniculus [6]): 54%

CCC(CC)CC1(C(=O)Nc2ccccc2SC(C)=O)CCCCC1
inhibition in vivo at 30 mg/kg (Oryctolagus cuniculus [5]): 40%

CC1(C(=O)Nc2ccccc2SSc2ccccc2NC(=O)C2(C)CCCCC2)CCCCC1
IC50 [1]: 8 µM

CCCCCCCC1(C(=O)Nc2ccccc2S)CCCCC1
IC50 [1]: 7 µM

CC(C)(C)C(=O)Nc1ccccc1SSc1ccccc1NC(=O)C(C)(C)C
IC50 [1]: 13 µM

CC1(C(=O)Nc2ccccc2OC(=O)Cc2ccccc2)CCCCC1
IC50 [1]: > 300 µM

CCC(CC)CC1(C(=O)Nc2ccccc2SC(=O)C(C)(C)C)CCCCC1
inhibition in vivo at 30 mg/kg (Oryctolagus cuniculus [5]): 32%

CC(C)(C)NC(=O)c1ccccc1SSc1ccccc1C(=O)NC(C)(C)C
IC50 [1]: > 500 µM

CC(=O)Nc1ccccc1SSc1ccccc1NC(C)=O
IC50 [1]: 500 µM

CCC(CC)CC1(C(=O)Nc2ccccc2S)CCCCC1
IC50 [1]: 5 µM
inhibition [7]: 50%

CC(C)(C)C(=O)Nc1cccc(SSc2cccc(NC(=O)C(C)(C)C)c2)c1
IC50 [1]: > 500 µM

CCCCCCCC(=O)Nc1ccccc1SSc1ccccc1NC(=O)CCCCCCC
IC50 [1]: 21 µM

CCCCCC1(C(=O)Nc2ccccc2S)CCCCC1
IC50 [1]: 7 µM

From ChEMBL document CHEMBL1133653, “bis(2-(Acylamino)phenyl) disulfides, 2-(acylamino)benzenethiols, and S-(2-(acylamino)phenyl) alkanethioates as novel inhibitors of cholesteryl ester transfer protein” (J Med Chem, 2000)
